Marks after values point to notes of the source that are not given here.
What was measured:
[1] = test system: Japanese patients with T2DM; assay: Urinary glucose excretion; type: in vivo, human
How it was run: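 Dosing was once daily, 0.5–5 mg or placebo, before a standardized ~600 kcal breakfast. Read-outs were 24-h cumulative UGE, total UGE and per-interval UGE rate, plus change from Day −1. LS mean difference vs placebo with 95% CI.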

[2] = test system: Japanese patients with T2DM; assay: Plasma glucose concentrations, 7-day once-daily dosing; type: in vivo, human
How it was run: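 Plasma glucose was measured by a glucose dehydrogenase enzymatic UV method. Sampling was pre-breakfast/pre-dose and 0.5–24 h after breakfast on Day −1, after dosing on Days 1 and 7, and pre-breakfast on Days 11 and 14. Standardized ~600 kcal meals were given, with lunch and dinner at 4 and 12 h. AUC, Cmax and tmax were non-compartmental. MPG was the mean of the 0, 2, 4, 6, 12, 14 and 16 h values. LS mean difference vs placebo with 95% CI.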

Compound: CCOc1ccc(Cc2cc([C@@H]3S[C@H](CO)[C@@H](O)[C@H](O)[C@H]3O)c(OC)cc2C)cc1 [Luseogliflozin, (1S)-1,5-anhydro-1-[5-(4-ethoxybenzyl)-2-methoxy-4-methylphenyl]-1-thio-D-glucitol]
- UGE0–24h ([1]; 0.5 mg OD, Day 1): 81.5 ± 33.2 g
- UGE0–24h LS mean difference vs placebo (95% CI) ([1]; 0.5 mg OD, Day 1): 46.4 (32.9, 60.0)* g
- Least-squares mean difference in 24-h UGE vs placebo ([1]; 0.5 mg OD, Day 7): 49.2 g/day
- UGE0–24h ([1]; 0.5 mg OD, Day 7): 81.7 ± 30.1 g
- UGE0–24h LS mean difference vs placebo (95% CI) ([1]; 0.5 mg OD, Day 7): 49.2 (27.9, 70.5)* g
- UGE0–24h LS mean difference vs placebo (95% CI) ([1]; 0.5 mg OD, Day 7, listed as luseogliflozin): 49.2 g
- UGE0–24h ([1]; 1 mg OD, Day 1): 75.1 ± 23.3 g
- UGE0–24h LS mean difference vs placebo (95% CI) ([1]; 1 mg OD, Day 1): 58.9 (45.7, 72.1)* g
- Least-squares mean difference in 24-h UGE vs placebo ([1]; 1 mg OD, Day 7): 66.5 g/day
- UGE0–24h ([1]; 1 mg OD, Day 7): 85.3 ± 18.8 g
- UGE0–24h LS mean difference vs placebo (95% CI) ([1]; 1 mg OD, Day 7): 66.5 (45.8, 87.1)* g
- UGE0–24h LS mean difference vs placebo (95% CI) ([1]; 1 mg OD, Day 7, listed as luseogliflozin): 66.5 g
- UGE0–24h ([1]; 2.5 mg OD, Day 1): 139 ± 31.1 g
- UGE0–24h LS mean difference vs placebo (95% CI) ([1]; 2.5 mg OD, Day 1): 91.7 (78.1, 105)* g
- Least-squares mean difference in 24-h UGE vs placebo ([1]; 2.5 mg OD, Day 7): 89.4 g/day
- UGE0–24h ([1]; 2.5 mg OD, Day 7): 131 ± 29.9 g
- UGE0–24h LS mean difference vs placebo (95% CI) ([1]; 2.5 mg OD, Day 7): 89.4 (68.2, 111)* g
- UGE0–24h LS mean difference vs placebo (95% CI) ([1]; 2.5 mg OD, Day 7, listed as luseogliflozin): 89.4 g
- energy loss equivalent to the increase in UGE ([1]; 5 mg OD): approximately 400 kcal
- increase in UGE ([1]; 5 mg OD): about 100 g glucose/day
- UGE0–24h ([1]; 5 mg OD, Day 1): 116 ± 29.0 g
- UGE0–24h LS mean difference vs placebo (95% CI) ([1]; 5 mg OD, Day 1): 101 (87.6, 114)* g
- Least-squares mean difference in 24-h UGE vs placebo ([1]; 5 mg OD, Day 7): 101 g/day
- UGE0–24h ([1]; 5 mg OD, Day 7): 120 ± 33.1 g
- UGE0–24h LS mean difference vs placebo (95% CI) ([1]; 5 mg OD, Day 7): 101 (80.7, 122)* g
- UGE0–24h LS mean difference vs placebo (95% CI) ([1]; 5 mg OD, Day 7, listed as luseogliflozin): 101 g
- time for UGE to return toward the baseline value after treatment discontinuation ([1]; each dose group): 1 to 3 days
- FPG (24 h after dose) ([2]; 0.5 mg OD, Day 1): 156 ± 23 mg/dL
- FPG (24 h after dose) LS mean difference vs placebo (95% CI) ([2]; 0.5 mg OD, Day 1): −7.15 (−16.0, 1.71) mg/dL
- MPG0–16h ([2]; 0.5 mg OD, Day 1): 224 ± 38.8 mg/dL
- MPG0–16h LS mean difference vs placebo (95% CI) ([2]; 0.5 mg OD, Day 1): −6.39 (−16.6, 3.79) mg/dL
- Plasma glucose AUC0–4h (after breakfast) ([2]; 0.5 mg OD, Day 1): 946 ± 175 mg·h/dL
- Plasma glucose AUC0–4h (after breakfast) LS mean difference vs placebo (95% CI) ([2]; 0.5 mg OD, Day 1): 29.4 (−25.0, 83.8) mg h/dL
- Plasma glucose AUC4–8h (after lunch) ([2]; 0.5 mg OD, Day 1): 915 ± 207 mg·h/dL
- Plasma glucose AUC4–8h (after lunch) LS mean difference vs placebo (95% CI) ([2]; 0.5 mg OD, Day 1): −111 (−191, −31.1)* mg h/dL
- Plasma glucose AUC12–16h (after dinner) ([2]; 0.5 mg OD, Day 1): 989 ± 114 mg·h/dL
- Plasma glucose AUC12–16h (after dinner) LS mean difference vs placebo (95% CI) ([2]; 0.5 mg OD, Day 1): −16.3 (−69.6, 37.0) mg h/dL
- Plasma glucose C max0–4h (after breakfast) ([2]; 0.5 mg OD, Day 1): 278 ± 53.0 mg/dL
- Plasma glucose C max4–8h (after lunch) ([2]; 0.5 mg OD, Day 1): 259 ± 52.3 mg/dL
- Plasma glucose C max4–8h (after lunch) LS mean difference vs placebo (95% CI) ([2]; 0.5 mg OD, Day 1): −43.5 (−68.5, −18.5)* mg/dL
- Plasma glucose C max12–16h (after dinner) ([2]; 0.5 mg OD, Day 1): 286 ± 32.5 mg/dL
- Plasma glucose C max12–16h (after dinner) LS mean difference vs placebo (95% CI) ([2]; 0.5 mg OD, Day 1): −16.0 (−35.0, 3.05) mg/dL
- FPG (24 h after dose) ([2]; 0.5 mg OD, Day 7): 145 ± 18 mg/dL
- FPG (24 h after dose) LS mean difference vs placebo (95% CI) ([2]; 0.5 mg OD, Day 7): −18.4 (−31.1, −5.75)* mg/dL
- MPG0–16h ([2]; 0.5 mg OD, Day 7): 204 ± 35.3 mg/dL
- MPG0–16h LS mean difference vs placebo (95% CI) ([2]; 0.5 mg OD, Day 7): −25.0 (−42.2, −7.90)* mg/dL
- Plasma glucose AUC0–4h (after breakfast) ([2]; 0.5 mg OD, Day 7): 810 ± 156 mg·h/dL
- Plasma glucose AUC0–4h (after breakfast) LS mean difference vs placebo (95% CI) ([2]; 0.5 mg OD, Day 7): −108 (−186, −29.3)* mg h/dL
- Plasma glucose AUC4–8h (after lunch) ([2]; 0.5 mg OD, Day 7): 887 ± 209 mg·h/dL
- Plasma glucose AUC4–8h (after lunch) LS mean difference vs placebo (95% CI) ([2]; 0.5 mg OD, Day 7): −165 (−267, −64.2)* mg h/dL
- Plasma glucose AUC12–16h (after dinner) ([2]; 0.5 mg OD, Day 7): 924 ± 108 mg·h/dL
- Plasma glucose AUC12–16h (after dinner) LS mean difference vs placebo (95% CI) ([2]; 0.5 mg OD, Day 7): −44.7 (−122, 32.2) mg h/dL
- Plasma glucose C max0–4h (after breakfast) ([2]; 0.5 mg OD, Day 7): 243 ± 42.1 mg/dL
- Plasma glucose C max4–8h (after lunch) ([2]; 0.5 mg OD, Day 7): 256 ± 61.7 mg/dL
- Plasma glucose C max4–8h (after lunch) LS mean difference vs placebo (95% CI) ([2]; 0.5 mg OD, Day 7): −46.2 (−76.1, −16.3)* mg/dL
- Plasma glucose C max12–16h (after dinner) ([2]; 0.5 mg OD, Day 7): 274 ± 34.6 mg/dL
- Plasma glucose C max12–16h (after dinner) LS mean difference vs placebo (95% CI) ([2]; 0.5 mg OD, Day 7): −9.79 (−35.5, 15.9) mg/dL
- FPG (24 h after dose) ([2]; 1 mg OD, Day 1): 146 ± 25 mg/dL
- FPG (24 h after dose) LS mean difference vs placebo (95% CI) ([2]; 1 mg OD, Day 1): −7.90 (−16.6, 0.795) mg/dL
- MPG0–16h ([2]; 1 mg OD, Day 1): 188 ± 30.0 mg/dL
- MPG0–16h LS mean difference vs placebo (95% CI) ([2]; 1 mg OD, Day 1): −18.4 (−28.3, −8.55)* mg/dL
- Plasma glucose AUC0–4h (after breakfast) ([2]; 1 mg OD, Day 1): 812 ± 158 mg·h/dL
- Plasma glucose AUC0–4h (after breakfast) LS mean difference vs placebo (95% CI) ([2]; 1 mg OD, Day 1): −48.9 (−102, 4.37) mg h/dL
- Plasma glucose AUC4–8h (after lunch) ([2]; 1 mg OD, Day 1): 766 ± 131 mg·h/dL
- Plasma glucose AUC4–8h (after lunch) LS mean difference vs placebo (95% CI) ([2]; 1 mg OD, Day 1): −89.1 (−166, −11.9)* mg h/dL
- Plasma glucose AUC12–16h (after dinner) ([2]; 1 mg OD, Day 1): 851 ± 117 mg·h/dL
- Plasma glucose AUC12–16h (after dinner) LS mean difference vs placebo (95% CI) ([2]; 1 mg OD, Day 1): −91.4 (−142, −40.8)* mg h/dL
- Plasma glucose C max0–4h (after breakfast) ([2]; 1 mg OD, Day 1): 255 ± 44.1 mg/dL
- Plasma glucose C max4–8h (after lunch) ([2]; 1 mg OD, Day 1): 223 ± 33.7 mg/dL
- Plasma glucose C max4–8h (after lunch) LS mean difference vs placebo (95% CI) ([2]; 1 mg OD, Day 1): −30.5 (−54.1, −7.02)* mg/dL
- Plasma glucose C max12–16h (after dinner) ([2]; 1 mg OD, Day 1): 255 ± 37.3 mg/dL
- Plasma glucose C max12–16h (after dinner) LS mean difference vs placebo (95% CI) ([2]; 1 mg OD, Day 1): −31.3 (−49.4, −13.3)* mg/dL
- FPG (24 h after dose) ([2]; 1 mg OD, Day 7): 139 ± 14 mg/dL
- FPG (24 h after dose) LS mean difference vs placebo (95% CI) ([2]; 1 mg OD, Day 7): −18.1 (−30.5, −5.62)* mg/dL
- MPG0–16h ([2]; 1 mg OD, Day 7): 184 ± 24.0 mg/dL

Source: article PMC4415995 (Advances in Therapy, 2015)
